Holding throughout (assay type): functional
Assay [1] deals with Haemophilus influenzae. Nature of the assay: In vitro antibacterial activity against DILL strain of Haemophilus influenzae. The essentials: (§1)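 MIC determined by standard agar dilution; values in μg/mL.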
The test system of assay [2] is Staphylococcus aureus. In words: In vitro antibacterial activity against 6538P strain of Staphylococcus aureus. The essentials:
as §1

The test system of assay [3] is Staphylococcus aureus. Nature of the assay: In vitro antibacterial activity against A5177 strain of Staphylococcus aureus. The essentials: as §1
For assay [4], the system named is Streptococcus pneumoniae. In words: In vitro antibacterial activity against 5649 strain of Streptococcus pneumoniae. The essentials:
as §1

In assay [5] the test system is Streptococcus pneumoniae. Nature of the assay: In vitro antibacterial activity against 5979 strain of Streptococcus pneumoniae. In a few lines: as §1
Assay [6] concerns Streptococcus pyogenes. In words: In vitro antibacterial activity against 930 strain of Streptococcus pyogenes. In a few lines:
as §1

Assay [7] has as its system Streptococcus pneumoniae. Nature of the assay: In vitro antibacterial activity against ATCC 6303 strain of Streptococcus pneumoniae. The essentials:
as §1

The subject of assay [8] is Streptococcus pyogenes. Nature of the assay: In vitro antibacterial activity against PIU 2548 strain of Streptococcus pyogenes. In a few lines: as §1
Assay [9] is described as follows: In vitro antibacterial activity against A-5278 strain of Staphylococcus aureus. Particulars: Staphylococcus aureus. The essentials:
as §1

Assay [10] deals with Mus musculus. Nature of the assay: Effective dose when administered subcutaneously in mice infected with Streptococcus pneumoniae ATCC 6303. Particulars: sc. The essentials: (§2)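 Mice infected intraperitoneally with 1000 × LD₅₀ (S. aureus) or […] × LD₅₀ (S. pneumoniae). Compound given orally (po) or subcutaneously (sc) at 1 and 5 h post-infection. ED₅₀ expressed in mg/kg/day with 95% confidence interval.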

The test system of assay [11] is Mus musculus. Nature of the assay: Effective dose when administered orally in mice infected with Staphylococcus aureus NCTC-10649M. The conditions noted are these: po. The essentials:
as §2

Assay [12] relates to Mus musculus. Nature of the assay: Effective dose when administered orally in mice infected with Streptococcus pneumoniae ATCC 6303. Particulars: po. The essentials:
as §2

Assay [13] concerns Mus musculus. Nature of the assay: Effective dose when administered subcutaneously in mice infected with Staphylococcus aureus NCTC-10649M. Particulars: sc. In a few lines:
as §2

In assay [14] the test system is Staphylococcus aureus. Nature of the assay: In vivo antibacterial activity in mice infected with Staphylococcus aureus NCTC-10649M.
Assay [15] has as its system Streptococcus pneumoniae. Nature of the assay: In vivo antibacterial activity in mice infected with Streptococcus pneumoniae ATCC 6303.
Where [16] appears, read: Streptococcus pneumoniae, ATCC 6303.

These results are taken from ChEMBL document CHEMBL1131215, “Anhydrolide macrolides. 1. Synthesis and antibacterial activity of 2,3-anhydro-6-O-methyl 11,12-carbamate erythromycin A analogues” (1998).

≈ marks a conversion by molar mass, not a printed value.

For `CC[C@H]1OC(=O)/C(C)=C/[C@H](C)[C@@H](O[C@@H]2O[C@H](C)C[C@H](N(C)C)[C@H]2O)[C@@](C)(OC)C[C@@H](C)C(=O)[C@H](C)[C@H]2N(CCc3cccs3)C(=O)O[C@]12C`, the MIC in assay [1] came to 16 µg/mL (≈ 22.6 µM); in assay [2] (Staphylococcus aureus) it was 0.39 µg/mL (≈ 0.552 µM); in [3] (Staphylococcus aureus), 0.39 µg/mL (≈ 0.552 µM); in [4] (Streptococcus pneumoniae), 0.5 µg/mL (≈ 0.707 µM); in assay [5] it was 32 µg/mL (≈ 45.3 µM); in [6] (Streptococcus pyogenes), 25 µg/mL (≈ 35.4 µM). Besides, the MIC in [7] (setting [16]) is 0.125 µg/mL (≈ 0.177 µM); in [8] (Streptococcus pyogenes) it was 0.2 µg/mL (≈ 0.283 µM); in [9] it was 50 µg/mL (≈ 70.7 µM).
For orientation: ED50 means the dose that gives a 50% effect, or the effect in half of the subjects. Lower therefore signals greater potency. As for `CC[C@H]1OC(=O)/C(C)=C/[C@H](C)[C@@H](O[C@@H]2O[C@H](C)C[C@H](N(C)C)[C@H]2O)[C@@](C)(OC)C[C@@H](C)C(=O)[C@H](C)[C@H]2N(CCc3ccc(Cl)c(Cl)c3)C(=O)O[C@]12C`, the MIC in [1] turned out to be 32 µg/mL (≈ 41.6 µM); in assay [2] (Staphylococcus aureus), 0.39 µg/mL (≈ 0.507 µM); in [3] (Staphylococcus aureus), 0.39 µg/mL (≈ 0.507 µM); in [14] it was 0.39 µg/mL (≈ 0.507 µM); in assay [4] (Streptococcus pneumoniae), 2 µg/mL (≈ 2.6 µM); in [5], 8 µg/mL (≈ 10.4 µM). In addition, the MIC in assay [6] (Streptococcus pyogenes) is 6.2 µg/mL (≈ 8.05 µM); in [7] (setting [16]), 0.12 µg/mL (≈ 0.156 µM); in assay [8] (Streptococcus pyogenes) it was 0.2 µg/mL (≈ 0.26 µM); in assay [15], 0.12 µg/mL (≈ 0.156 µM); in assay [9] it was 12.5 µg/mL (≈ 16.2 µM). Moreover, the ED50 in assay [10] is above 16 mg/kg/day; in [11], above 100 mg/kg/day; in [12] it was above 40 mg/kg/day; in [13], above 40 mg/kg/day.
Consider `CC[C@H]1OC(=O)/C(C)=C/[C@H](C)[C@@H](O[C@@H]2O[C@H](C)C[C@H](N(C)C)[C@H]2O)[C@@](C)(OC)C[C@@H](C)C(=O)[C@H](C)[C@H]2N(CCc3cccc(OC)c3)C(=O)O[C@]12C`, for which the MIC in assay [1] came out at 16 µg/mL (≈ 21.9 µM); in assay [2] (Staphylococcus aureus), 0.39 µg/mL (≈ 0.534 µM); in [3] (Staphylococcus aureus), 0.39 µg/mL (≈ 0.534 µM); in assay [14], 0.39 µg/mL (≈ 0.534 µM); in assay [4] (Streptococcus pneumoniae), 2 µg/mL (≈ 2.74 µM); in [5] it was 64 µg/mL (≈ 87.6 µM). For the same compound, the MIC was found to be 25 µg/mL (≈ 34.2 µM) in assay [6] (Streptococcus pyogenes), 0.25 µg/mL (≈ 0.342 µM) in assay [7] (setting [16]), 0.39 µg/mL (≈ 0.534 µM) in [8] (Streptococcus pyogenes) and 0.25 µg/mL (≈ 0.342 µM) in assay [15]. In addition, the 50% effective dose (ED50) in assay [11] and in assay [12] was above 100 mg/kg/day throughout.
`CC[C@H]1OC(=O)/C(C)=C/[C@H](C)[C@@H](O[C@@H]2O[C@H](C)C[C@H](N(C)C)[C@H]2O)[C@@](C)(OC)C[C@@H](C)C(=O)[C@H](C)[C@H]2N(CCc3ccc(Br)cc3)C(=O)O[C@]12C`: the MIC in assay [1] is 16 µg/mL (≈ 20.5 µM); in [2] (Staphylococcus aureus) it was 0.39 µg/mL (≈ 0.5 µM); in [3] (Staphylococcus aureus), 0.39 µg/mL (≈ 0.5 µM); in [14] it was 0.39 µg/mL (≈ 0.5 µM); in [4] (Streptococcus pneumoniae), 1 µg/mL (≈ 1.28 µM); in [5] it was 16 µg/mL (≈ 20.5 µM). Further, the MIC in assay [6] (Streptococcus pyogenes) turned out to be 6.2 µg/mL (≈ 7.95 µM); in assay [7] (setting [16]), 0.125 µg/mL (≈ 0.16 µM); in assay [8] (Streptococcus pyogenes), 0.39 µg/mL (≈ 0.5 µM); in assay [15] it was 0.125 µg/mL (≈ 0.16 µM); in assay [9] it was 25 µg/mL (≈ 32.1 µM). Moreover, the ED50 in assay [11] and in [12] was above 100 mg/kg/day each time.
`CC[C@H]1OC(=O)/C(C)=C/[C@H](C)[C@@H](O[C@@H]2O[C@H](C)C[C@H](N(C)C)[C@H]2O)[C@@](C)(OC)C[C@@H](C)C(=O)[C@H](C)[C@H]2N(CCCOc3ccc4ccccc4c3)C(=O)O[C@]12C`: the MIC in [1] amounted to 64 µg/mL (≈ 81.9 µM); in [2] (Staphylococcus aureus), 0.2 µg/mL (≈ 0.256 µM); in assay [3] (Staphylococcus aureus), 0.39 µg/mL (≈ 0.499 µM); in assay [4] (Streptococcus pneumoniae), 2 µg/mL (≈ 2.56 µM); in assay [5], 8 µg/mL (≈ 10.2 µM); in assay [6] (Streptococcus pyogenes), 3.1 µg/mL (≈ 3.97 µM). In addition, the MIC is 0.03 µg/mL (≈ 0.0384 µM) in assay [7] (setting [16]), 0.39 µg/mL (≈ 0.499 µM) in assay [8] (Streptococcus pyogenes) and 25 µg/mL (≈ 32 µM) in assay [9].
In the case of `CC[C@H]1OC(=O)/C(C)=C/[C@H](C)[C@@H](O[C@@H]2O[C@H](C)C[C@H](N(C)C)[C@H]2O)[C@@](C)(OC)C[C@@H](C)C(=O)[C@H](C)[C@H]2N(CCc3ccc(Oc4ccccc4)cc3)C(=O)O[C@]12C` (stereo in doubt; 14), the MIC in assay [2] came to 3.1 µg/mL (≈ 3.91 µM); in [3], 3.1 µg/mL (≈ 3.91 µM); in assay [4], 2 µg/mL (≈ 2.52 µM); in assay [5], 8 µg/mL (≈ 10.1 µM); in assay [6] (Streptococcus pyogenes), 6.2 µg/mL (≈ 7.82 µM); in [7], 1 µg/mL (≈ 1.26 µM). Besides, the MIC in [8] (Streptococcus pyogenes) was 1.56 µg/mL (≈ 1.97 µM); in assay [9], 25 µg/mL (≈ 31.5 µM).
As to `CC[C@H]1OC(=O)/C(C)=C/[C@H](C)[C@@H](O[C@@H]2O[C@H](C)C[C@H](N(C)C)[C@H]2O)[C@@](C)(OC)C[C@@H](C)C(=O)[C@H](C)[C@H]2N(CCc3ccc(F)cc3)C(=O)O[C@]12C`, the MIC was 16 µg/mL (≈ 22.3 µM) in assay [1]; 0.39 µg/mL (≈ 0.542 µM) in [2] (Staphylococcus aureus); 0.39 µg/mL (≈ 0.542 µM) in [3] (Staphylococcus aureus); 0.39 µg/mL (≈ 0.542 µM) in [14]; 1 µg/mL (≈ 1.39 µM) in assay [4] (Streptococcus pneumoniae); 32 µg/mL (≈ 44.5 µM) in assay [5]. Also, the MIC in [6] (Streptococcus pyogenes) came to 25 µg/mL (≈ 34.8 µM); in assay [7] (setting [16]), 0.125 µg/mL (≈ 0.174 µM); in [8] (Streptococcus pyogenes), 0.39 µg/mL (≈ 0.542 µM); in assay [15] it was 0.125 µg/mL (≈ 0.174 µM); in [9] it was 50 µg/mL (≈ 69.6 µM). In addition, the ED50 is above 100 mg/kg/day in assay [11] and above 40 mg/kg/day in assay [12].
Consider `CC[C@H]1OC(=O)/C(C)=C/[C@H](C)[C@@H](O[C@@H]2O[C@H](C)C[C@H](N(C)C)[C@H]2O)[C@@](C)(OC)C[C@@H](C)C(=O)[C@H](C)[C@H]2N(CCCc3ccccc3)C(=O)O[C@]12C` (stereo in doubt; 10), for which the MIC stood at 3.1 µg/mL (≈ 4.34 µM) in [2]; 3.1 µg/mL (≈ 4.34 µM) in [3]; 2 µg/mL (≈ 2.8 µM) in [4] (Streptococcus pneumoniae); 64 µg/mL (≈ 89.5 µM) in [5]; 25 µg/mL (≈ 35 µM) in assay [6]; 1 µg/mL (≈ 1.4 µM) in assay [7] (setting [16]). The MIC in assay [8] amounted to 0.78 µg/mL (≈ 1.09 µM); in assay [9], 50 µg/mL (≈ 69.9 µM).
